pEC50: −log10 of the molar value. Calls of active or inactive are those of the source. No cut-off for these calls is given here.
Experiments:
PC-12 [1] = test: cells; settings: Rattus norvegicus, PC-12, 24 h
PC-12 [2] = test: Neuroprotective activity against 12.5 mM glutamate-induced toxicity in rat PC12 cells assessed as cell viability at 10 uM after 24 hrs by MTT assay; assay type: functional, cell-based
In short: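 Concentration-response run in PC12 cells co-exposed 24 h to 12.5 mM glutamate and compound at 0.1, 1, 5, 10, 15 or 20 μM. Viability by MTT (4 h at 37 °C, formazan in DMSO, A570), relative to untreated control; mean ± SD, n = 6.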

PC-12 [3] = test: Cytotoxicity against rat PC12 cells assessed as decrease in cell viability at 20 uM after 24 hrs by MTT assay; assay type: cell-based; settings: pc-12, 24 h
In short: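 PC12 cells grown in DMEM with 10% FBS at 37 °C and 5% CO2, seeded at 10 000 cells/well and cultured 24 h. Compound added at 20 μM without glutamate (DMSO stock at 1000× final). Then MTT (5 mg/mL stock) added for 4 h at 37 °C, formazan dissolved in DMSO, and A570 read. Viability given as % of untreated control.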

PC-12 [4] = test: Neuroprotective activity against 12.5 mM glutamate-induced toxicity in rat PC12 cells assessed as cell viability at 0.1 uM after 24 hrs by MTT assay
PC-12 [5] = test: Neuroprotective activity against 12.5 mM glutamate-induced apoptosis in rat PC12 cells assessed as decrease in cytochrome c level at 0.1 to 10 uM after 24 hrs by chemiluminescence based Western blot analysis; assay type: functional, cell-based
In short: (§1)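 PC12 cells exposed 24 h to compound at 0.1, 1 or 10 μM, with or without 12.5 mM glutamate. Protein extracted in lysis buffer and quantified by BCA. Equal amounts run on 12% SDS-PAGE, blotted to nitrocellulose, blocked in 5% nonfat milk, then primary antibodies overnight at 4 °C and HRP secondaries. Cytochrome c measured in the cytosolic fraction. Mean ± SD, n = 3.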

PC-12 [6] = test: Neuroprotective activity against 12.5 mM glutamate-induced apoptosis in rat PC12 cells assessed as increase in Bcl-2 level at 0.1 to 10 uM after 24 hrs by chemiluminescence based Western blot analysis; assay type: functional, cell-based
In short: as §1

PC-12 [7] = test: Neuroprotective activity against 12.5 mM glutamate-induced apoptosis in rat PC12 cells assessed as decrease in caspase 3 level after 24 hrs by chemiluminescence based Western blot analysis; assay type: functional, cell-based
In short: as §1

PC-12 [8] = test: Neuroprotective activity against 12.5 mM glutamate-induced apoptosis in rat PC12 cells assessed as early apoptotic cells at 0.1 uM after 24 hrs by Annexin V-FITC/propidium iodide staining based flow cytometry (reference value: 1.04%); assay type: functional
PC-12 [9] = test: Neuroprotective activity against 12.5 mM glutamate-induced apoptosis in rat PC12 cells assessed as late apoptotic cells at 0.1 uM after 24 hrs by Annexin V-FITC/propidium iodide staining based flow cytometry (reference value: 45.53%); assay type: functional
PC-12 [10] = test: Neuroprotective activity against 12.5 mM glutamate-induced apoptosis in rat PC12 cells assessed as late apoptotic cells at 10 uM after 24 hrs by Annexin V-FITC/propidium iodide staining based flow cytometry (reference value: 45.53%); assay type: functional
PC-12 [11] = test: Neuroprotective activity against 12.5 mM glutamate-induced apoptosis in rat PC12 cells assessed as early apoptotic cells at 10 uM after 24 hrs by Annexin V-FITC/propidium iodide staining based flow cytometry (reference value: 1.04%); assay type: functional
PC-12 [12] = test: Neuroprotective activity against 12.5 mM glutamate-induced apoptosis in rat PC12 cells assessed as late apoptotic cells at 1 uM after 24 hrs by Annexin V-FITC/propidium iodide staining based flow cytometry (reference value: 45.53%); assay type: functional
PC-12 [13] = test: Neuroprotective activity against 12.5 mM glutamate-induced apoptosis in rat PC12 cells assessed as decrease in caspase 9 level after 24 hrs by chemiluminescence based Western blot analysis; assay type: functional, cell-based
In short: as §1

PC-12 [14] = test: Induction of apoptosis in rat PC12 cells assessed as late apoptotic cells at 10 uM after 24 hrs by Annexin V-FITC/propidium iodide staining based flow cytometry (reference value: 45.53%); assay type: cell-based; settings: pc-12, 24 h
PC-12 [15] = test: Neuroprotective activity against 12.5 mM glutamate-induced apoptosis in rat PC12 cells assessed as early apoptotic cells at 1 uM after 24 hrs by Annexin V-FITC/propidium iodide staining based flow cytometry (reference value: 1.04%); assay type: functional
PC-12 [16] = test: Neuroprotective activity against 12.5 mM glutamate-induced apoptosis in rat PC12 cells assessed as decrease in Bax level at 0.1 to 10 uM after 24 hrs by chemiluminescence based Western blot analysis; assay type: functional, cell-based
In short: as §1

PC-12 [17] = test: Induction of apoptosis in rat PC12 cells assessed as early apoptotic cells at 10 uM after 24 hrs by Annexin V-FITC/propidium iodide staining based flow cytometry (reference value: 1.04%); assay type: cell-based; settings: pc-12, 24 h

pEC50 (PC-12 [1])	Compound	Activity (PC-12 [2])	Activity (PC-12 [3])	other results
5.05	CCCCCCCCC/C=C\CC/C=C/[C@@H](O)[C@H](CO[C@@H]1O[C@H](CO)[C@@H](O)[C@H](O)[C@H]1O)NC(=O)[C@H](O)CCCCCCCCCCCCCCCCCCC	Active	Non-Toxic	–
5.16	CCCCCCCCC/C=C/CC/C=C/[C@@H](O)[C@H](CO[C@@H]1O[C@H](CO)[C@@H](O)[C@H](O)[C@H]1O)NC(=O)[C@H](O)CCCCCCCCCCCCCCCCCCCC	Active	Non-Toxic	–
4.65	CCCCCCCCC/C=C/CC/C=C/[C@@H](O)[C@H](CO[C@@H]1O[C@H](CO)[C@@H](O)[C@H](O)[C@H]1O)NC(=O)[C@H](O)CCCCCCCCCCCCCCCC	Active	Non-Toxic	–
4.70	CCCCCCCCC/C=C\CC/C=C/[C@@H](O)[C@H](CO[C@@H]1O[C@H](CO)[C@@H](O)[C@H](O)[C@H]1O)NC(=O)[C@H](O)CCCCCCCCCCCCCCCC	Active	Non-Toxic	–
4.92	CCCCCCCCC/C=C\CC/C=C/[C@@H](O)[C@H](CO[C@@H]1O[C@H](CO)[C@@H](O)[C@H](O)[C@H]1O)NC(=O)[C@H](O)CCCCCCCCCCCCCCCCCC	Active	Non-Toxic	–
5.06	CCCCCCCCC/C=C/CC/C=C/[C@@H](O)[C@H](CO[C@@H]1O[C@H](CO)[C@@H](O)[C@H](O)[C@H]1O)NC(=O)[C@H](O)CCCCCCCCCCCCCCCCCCC	Active	Non-Toxic	–
4.53	CCCCCCCCC/C=C/CC/C=C/[C@@H](O)[C@H](CO[C@@H]1O[C@H](CO)[C@@H](O)[C@H](O)[C@H]1O)NC(=O)[C@H](O)CCCCCCCCCCCCCC	Active	Non-Toxic	–
5.57	CCCCCCCCC/C=C/CC/C=C/[C@@H](O)[C@H](CO[C@@H]1O[C@H](CO)[C@@H](O)[C@H](O)[C@H]1O)NC(=O)[C@H](O)CCCCCCCCCCCCCCCCCCCCCC	Active	Non-Toxic	–
4.57	CCCCCCCCC/C=C\CC/C=C/[C@@H](O)[C@H](CO[C@@H]1O[C@H](CO)[C@@H](O)[C@H](O)[C@H]1O)NC(=O)[C@H](O)CCCCCCCCCCCCCC	Active	Non-Toxic	–
5.19	CCCCCCCCC/C=C\CC/C=C/[C@@H](O)[C@H](CO[C@@H]1O[C@H](CO)[C@@H](O)[C@H](O)[C@H]1O)NC(=O)[C@H](O)CCCCCCCCCCCCCCCCCCCC	Active	Non-Toxic	–
5.04	CC1=NN(c2ccccc2)C(=O)C1 [EDARAVONE]	–	–	–
5.60	CCCCCCCCC/C=C\CC/C=C/[C@@H](O)[C@H](CO[C@@H]1O[C@H](CO)[C@@H](O)[C@H](O)[C@H]1O)NC(=O)[C@H](O)CCCCCCCCCCCCCCCCCCCCCC	Active	Non-Toxic	Activity (PC-12 [4]): Active; Activity (PC-12 [5]): Active; Activity (PC-12 [6]): Active; Activity (PC-12 [7]): Dose-dependent effect; Activity (PC-12 [8]): 1.79%; Activity (PC-12 [9]): 30.63%; Activity (PC-12 [10]): 2.11%; Activity (PC-12 [11]): 1.02%; Activity (PC-12 [12]): 22.38%; Activity (PC-12 [13]): Dose-dependent effect; Activity (PC-12 [14]): 1.49%; Activity (PC-12 [15]): 1.2%; Activity (PC-12 [16]): Active; Activity (PC-12 [17]): 0.62%
4.91	CCCCCCCCC/C=C/CC/C=C/[C@@H](O)[C@H](CO[C@@H]1O[C@H](CO)[C@@H](O)[C@H](O)[C@H]1O)NC(=O)[C@H](O)CCCCCCCCCCCCCCCCCC	Active	Non-Toxic	–
5.18	CCCCCCCCC/C=C\CCC[C@@H](O)[C@@H](O)[C@H](CO[C@@H]1O[C@H](CO)[C@@H](O)[C@H](O)[C@H]1O)NC(=O)[C@H](O)CCCCCCCCCCCCCCCCCCCC	Active	Non-Toxic	–

From ChEMBL document CHEMBL4190188, “Neuroprotective Activity of Cerebrosides from Typhonium giganteum by Regulating Caspase-3 and Bax/Bcl-2 Signaling Pathways in PC12 Cells” (J Nat Prod, 2017)
